According to ChEMBL document CHEMBL3046448, “Design and syntheses of novel phthalazin-1(2H)-one derivatives as acetohydroxyacid synthase inhibitors” (J Agric Food Chem, 2006):

Experiments:
Chenopodium album [1] = assay: Herbicidal activity against Chenopodium album assessed as growth inhibition at 150 g ai/ha applied as post-emergence treatment under green house conditions measured 15 days post compound treatment; format: functional; conditions: 360 h, read-out: GI
Procedure, shortened: (§1)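 Post-emergence spray on pot-grown dicot weeds at the two-leaf stage in a greenhouse. Clay soil: pH 6.5, 1.6% organic matter, 37.3% clay, CEC 12.1 cmol/kg. Formulation: 100 g/L DMF/TW-80 emulsified concentrate, water-diluted to 150 g ai/ha. Untreated and DMF solvent controls. Visual inhibition rating at 15 days: ++ >80%, + 50-80%, − <50%.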

Amaranthus retroflexus [2] = assay: Herbicidal activity against Amaranthus retroflexus assessed as growth inhibition at 150 g ai/ha applied as post-emergence treatment under green house conditions measured 15 days post compound treatment; format: functional; conditions: 360 h, read-out: GI; procedure, shortened: as §1
Brassica juncea [3] = assay: Herbicidal activity against Brassica juncea assessed as growth inhibition at 150 g ai/ha applied as post-emergence treatment under green house conditions measured 15 days post compound treatment; format: functional; conditions: 360 h, read-out: GI; procedure, shortened: as §1
Setaria viridis [4] = assay: Herbicidal activity against Setaria viridis (green foxtail) assessed as growth inhibition at 150 g ai/ha applied as post-emergence treatment under green house conditions measured 15 days post compound treatment; format: functional; conditions: 360 h, read-out: GI
Procedure, shortened: (§2)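 Monocot weeds grown in pots in a greenhouse and sprayed post-emergence at the one-leaf stage. Clay soil: pH 6.5, 1.6% organic matter, 37.3% clay, CEC 12.1 cmol/kg. Formulation: 100 g/L emulsified concentrate (DMF, TW-80) diluted with water to 150 g ai/ha. Untreated and DMF controls included. Growth inhibition scored visually after 15 days: ++ >80%, + 50-80%, − <50%.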

Digitaria sanguinalis [5] = assay: Herbicidal activity against Digitaria sanguinalis (hairy crabgrass) assessed as growth inhibition at 150 g ai/ha applied as post-emergence treatment under green house conditions measured 15 days post compound treatment; format: functional; conditions: 360 h, read-out: GI; procedure, shortened: as §2
Amaranthus retroflexus [6] = assay: Herbicidal activity against Amaranthus retroflexus assessed as growth inhibition at 150 g ai/ha applied as pre-emergence treatment 24 hr after weeds seeds sowing under green house conditions measured 15 days post compound treatment; format: functional; conditions: read-out: GI
Procedure, shortened: (§3)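 Pre-emergence spray applied 24 h after sowing weeds in pots in a greenhouse. Clay soil: pH 6.5, 1.6% organic matter, 37.3% clay, CEC 12.1 cmol/kg. Formulation: 100 g/L emulsified concentrate (DMF solvent, TW-80 emulsifier) diluted with water to 150 g ai/ha. Untreated and DMF-treated controls. Growth inhibition judged visually at 15 days: ++ >80%, + 50-80%, − <50%.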

Brassica juncea [7] = assay: Herbicidal activity against Brassica juncea assessed as growth inhibition at 150 g ai/ha applied as pre-emergence treatment 24 hr after weeds seeds sowing under green house conditions measured 15 days post compound treatment; format: functional; conditions: read-out: GI; procedure, shortened: as §3
Setaria viridis [8] = assay: Herbicidal activity against Setaria viridis (green foxtail) assessed as growth inhibition at 150 g ai/ha applied as pre-emergence treatment 24 hr after weeds seeds sowing under green house conditions measured 15 days post compound treatment; format: functional; conditions: read-out: GI; procedure, shortened: as §3
Digitaria sanguinalis [9] = assay: Herbicidal activity against Digitaria sanguinalis (hairy crabgrass) assessed as growth inhibition at 150 g ai/ha applied as pre-emergence treatment 24 hr after weeds seeds sowing under green house conditions measured 15 days post compound treatment; format: functional; conditions: read-out: GI; procedure, shortened: as §3
Echinochloa crus-galli [10] = assay: Herbicidal activity against Echinochloa crus-galli (barnyard grass) assessed as growth inhibition at 150 g ai/ha applied as post-emergence treatment under green house conditions measured 15 days post compound treatment; format: functional; conditions: 360 h, read-out: GI; procedure, shortened: as §2
Chenopodium album [11] = assay: Herbicidal activity against Chenopodium album assessed as growth inhibition at 150 g ai/ha applied as pre-emergence treatment 24 hr after weeds seeds sowing under green house conditions measured 15 days post compound treatment; format: functional; conditions: read-out: GI; procedure, shortened: as §3
Echinochloa crus-galli [12] = assay: Herbicidal activity against Echinochloa crus-galli (barnyard grass) assessed as growth inhibition at 150 g ai/ha applied as pre-emergence treatment 24 hr after weeds seeds sowing under green house conditions measured 15 days post compound treatment; format: functional; conditions: read-out: GI; procedure, shortened: as §3
[13] = molecular target: T1, Acetolactate synthase, chloroplastic (Arabidopsis thaliana, UniProt P17597); assay: Inhibition of wild type Arabidopsis thaliana acetohydroxyacid synthase
T1 sequence (P17597 whole entry): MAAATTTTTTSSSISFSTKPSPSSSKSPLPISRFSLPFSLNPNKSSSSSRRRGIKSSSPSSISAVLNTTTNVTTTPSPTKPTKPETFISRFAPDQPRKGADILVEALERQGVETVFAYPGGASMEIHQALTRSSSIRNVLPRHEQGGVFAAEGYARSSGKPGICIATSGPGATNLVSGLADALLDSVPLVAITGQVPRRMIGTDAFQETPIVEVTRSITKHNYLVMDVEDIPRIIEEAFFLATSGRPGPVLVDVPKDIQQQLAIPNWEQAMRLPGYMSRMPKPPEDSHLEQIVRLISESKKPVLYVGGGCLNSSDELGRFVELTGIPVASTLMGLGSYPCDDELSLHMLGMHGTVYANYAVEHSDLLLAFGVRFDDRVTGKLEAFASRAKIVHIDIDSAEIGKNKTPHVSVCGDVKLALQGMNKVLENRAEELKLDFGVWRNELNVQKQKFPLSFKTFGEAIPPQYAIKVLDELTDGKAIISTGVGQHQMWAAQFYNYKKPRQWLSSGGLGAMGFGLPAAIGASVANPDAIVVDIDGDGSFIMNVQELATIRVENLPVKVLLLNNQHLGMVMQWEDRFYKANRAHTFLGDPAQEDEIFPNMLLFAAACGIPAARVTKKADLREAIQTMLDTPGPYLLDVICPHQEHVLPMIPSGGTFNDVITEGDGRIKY

Structure (SMILES) | inhibition of growth at 150 g/ha (Chenopodium album [1]) [%] | inhibition of growth at 150 g/ha (Amaranthus retroflexus [2]) [%] | inhibition of growth at 150 g/ha (Brassica juncea [3]) [%] | inhibition of growth at 150 g/ha (Setaria viridis [4]) [%] | inhibition of growth at 150 g/ha (Digitaria sanguinalis [5]) [%] | inhibition of growth at 150 g/ha (Amaranthus retroflexus [6]) [%] | inhibition of growth at 150 g/ha (Brassica juncea [7]) [%] | inhibition of growth at 150 g/ha (Setaria viridis [8]) [%] | inhibition of growth at 150 g/ha (Digitaria sanguinalis [9]) [%] | inhibition of growth at 150 g/ha (Echinochloa crus-galli [10]) [%] | inhibition of growth at 150 g/ha (Chenopodium album [11]) [%] | inhibition of growth at 150 g/ha (Echinochloa crus-galli [12]) [%] | Ki [13] [µM]
CCCn1nc(C)c2cccc(Oc3nc(OC)cc(OC)n3)c2c1=O | 50 | > 80 | 50 | 50 | 50 | < 50 | < 50 | < 50 | < 50 | 50 | < 50 | < 50 | 1660
CCc1ccc(C(=O)n2nc(C)c3cccc(Oc4nc(OC)cc(OC)n4)c3c2=O)cc1 | 50 | > 80 | 50 | 50 | < 50 | < 50 | < 50 | < 50 | < 50 | 50 | < 50 | < 50 | 710
COc1cc(OC)nc(Oc2cccc3c(C)nn(CC(=O)OC(C)(C)C)c(=O)c23)n1 | < 50 | < 50 | < 50 | < 50 | < 50 | < 50 | < 50 | < 50 | < 50 | < 50 | < 50 | < 50 | 1560
COc1cc(OC)nc(Oc2cccc3c(C)nn(CC4OCCO4)c(=O)c23)n1 | 50 | > 80 | 50 | > 80 | 50 | < 50 | < 50 | < 50 | < 50 | 50 | < 50 | < 50 | 778
COc1cc(OC)nc(Oc2cccc3c(C)nn(Cc4ccc(Br)cc4)c(=O)c23)n1 | < 50 | < 50 | < 50 | < 50 | < 50 | < 50 | < 50 | < 50 | < 50 | < 50 | < 50 | < 50 | 310
COc1cc(OC)nc(Oc2cccc3c(C)nn(Cc4ccc(C)cc4)c(=O)c23)n1 | < 50 | < 50 | < 50 | < 50 | < 50 | < 50 | < 50 | < 50 | < 50 | < 50 | < 50 | < 50 | 637
COc1cc(OC)nc(Oc2cccc3c(C)nn(Cc4ccc(Cl)cc4)c(=O)c23)n1 | < 50 | < 50 | < 50 | < 50 | < 50 | < 50 | < 50 | < 50 | < 50 | < 50 | < 50 | < 50 | 203
COc1cc(OC)nc(Oc2cccc3c(C)nn(Cc4cc(C)ccc4[N+](=O)[O-])c(=O)c23)n1 | 50 | > 80 | 50 | 50 | < 50 | < 50 | < 50 | < 50 | < 50 | 50 | < 50 | < 50 | 310
COc1cc(OC)nc(Oc2cccc3c(C)nn(Cc4ccccc4Cl)c(=O)c23)n1 | < 50 | < 50 | < 50 | < 50 | < 50 | < 50 | < 50 | < 50 | < 50 | < 50 | < 50 | < 50 | 210
COc1cc(OC)nc(Oc2cccc3c(C)nn(Cc4cccc(Cl)c4)c(=O)c23)n1 | 50 | > 80 | 50 | < 50 | < 50 | < 50 | < 50 | < 50 | < 50 | 50 | < 50 | < 50 | 216
COc1cc(OC)nc(Oc2cccc3c(C)nn(Cc4ccccc4C)c(=O)c23)n1 | 50 | > 80 | 50 | 50 | < 50 | < 50 | < 50 | < 50 | < 50 | < 50 | < 50 | < 50 | 262
CCCCn1nc(C)c2cccc(Oc3nc(OC)cc(OC)n3)c2c1=O | > 80 | > 80 | 50 | 50 | < 50 | < 50 | < 50 | < 50 | < 50 | 50 | < 50 | < 50 | 441
CO/N=C(/C)c1cccc(Oc2nc(OC)cc(OC)n2)c1C(=O)OC [PYRIMINOBAC-METHYL] | > 80 | > 80 |  |  | > 80 | < 50 | < 50 | < 50 | < 50 | > 80 | < 50 | < 50 | 49
